Activity calls are given as the source filed them. No cut-off for these calls is given here.
Legend:
[1] = Aqueous solubility of compound in unbuffered H2O at pH 7 by absorbance spectroscopy based LC-MS analysis; type: physicochemical; settings: buffer
Outline: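 Aqueous solubility was measured in three independent determinations and reported as mean and SD.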

[2] = Drug uptake in human H460 cells at 20 uM incubated for 4 hrs by LC-MS analysis; type: ADME, cell-based; settings: nci-h460, 4 h
Outline: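 H460 NSCLC cells. Individual points come from three independent determinations and are reported as mean and SD.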

Salmon testes DNA = experiment: Displacement of SYBR-green from salmon sperm DNA assessed as DNA intercalation by measuring reduction in fluorescence at 5 to 20 uM after 5 mins by fluorescent intercalator displacement assay; type: nucleic-acid assay; settings: Salmonidae
Outline: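 Sybr-green intercalator bound to DNA. Displacement was read as a fall in fluorescence across a range of compound concentrations. Doxorubicin served as the positive control.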

[3] = Inhibition of 5'[32P]-labeled 34 base ssDNA binding to recombinant full length human RPA expressed in Escherichia coli cells preincubated for 30 mins followed by labeled DNA addition and measured after 5 mins by electrophoretic mobility shift assay
Outline: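 Purified heterotrimeric human RPA without tags or modifications, binding to ssDNA read by EMSA. […] IC50 is the mean of at least three independent experiments, reported as mean ± SD.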

Homo sapiens = species on record: Homo sapiens; experiment: Inhibition of 5'[32P]-labeled 34 base ssDNA binding to SUMO-His6-tagged RPA DBD A/B domain (181-432 residues) (unknown origin) expressed in Escherichia coli BL21 (DE3) cells preincubated for 30 mins followed by labeled DNA addition and measured after 5 mins by electrophoretic mobility shift assay
[4] = Irreversible inhibition of RPA (unknown origin); design: species or system Homo sapiens

| Compound | solubility [1] | IC50 ([3]; read-out: IC50) | other results |
| --- | --- | --- | --- |
| CCOc1ccc2cc(C3CC(c4ccc(I)cc4)=NN3C(=O)CCCC(=O)NCCCN3CCOCC3)c(Cl)nc2c1 (stereo not given) | Soluble | 4.9 µM | Drug uptake [2]: Active; inhibition (Salmon testes DNA): inactive |
| CCOc1ccc2cc(C3CC(c4ccc(-c5ccc(Cl)nc5)cc4)=NN3C(=O)CCCC(=O)NCCCN3CCOCC3)c(Cl)nc2c1 (stereo not given) | Soluble | 4 µM | Drug uptake [2]: Active; inhibition (Salmon testes DNA): inactive |
| CCOc1ccc2cc(C3CC(c4ccc(I)cc4)=NN3C(=O)CCCC(=O)N3CCOCC3)c(Cl)nc2c1 (stereo not given) | – | 6.6 µM | – |
| CC1(C)[C@@H]2CC[C@@]1(C)[C@H](OC(=O)CBr)C2 | – | – | IC50 [4]: 16 µM |
| COc1cccc2c1C(=O)c1c(O)c3c(c(O)c1C2=O)C[C@@](O)(C(=O)CO)C[C@@H]3O[C@H]1C[C@H](N)[C@H](O)[C@H](C)O1 | – | – | inhibition (Salmon testes DNA): Dose-dependent effect |
| CCOc1ccc2cc(C3CC(c4ccc(-c5ccc(C(F)(F)F)nc5)cc4)=NN3C(=O)CCCC(=O)NCCCN3CCOCC3)c(Cl)nc2c1 (stereo not given) | Soluble | 5.8 µM | Drug uptake [2]: Active |
| CCOC(=O)CCCC(=O)N1N=C(c2ccc(I)cc2)CC1c1cc2ccc(OCC)cc2nc1Cl (stereo not given) | – | – | IC50 [3]: Not Active |
| CCOc1ccc2cc(C3CC(c4ccc(-c5ccc(F)nc5)cc4)=NN3C(=O)CCCC(=O)NCCCN3CCOCC3)c(Cl)nc2c1 (stereo not given) | Soluble | 2.3 µM | Drug uptake [2]: Active |
| CCOc1ccc2cc(C3CC(c4ccc(Br)cc4)=NN3C(=O)CCCC(=O)NCCCN3CCOCC3)c(Cl)nc2c1 (stereo not given) | Soluble | 10 µM | – |
| CCOc1ccc2cc(C3CC(c4ccc(I)cc4)=NN3C(=O)CCCC(=O)NCCN3CCOCC3)c(Cl)nc2c1 (stereo not given) | – | 10.5 µM | – |
| CCOc1ccc2cc(C3CC(c4ccc(-c5ccc(N6CCOCC6)cc5)cc4)=NN3C(=O)CCCC(=O)O)c(Cl)nc2c1 (stereo not given) | – | 3.1 µM | inhibition (Homo sapiens): Active |
| CCOc1ccc2cc(C3CC(c4ccc(I)cc4)=NN3c3cccc(C(=O)O)c3)c(Cl)nc2c1 (stereo not given) | – | – | IC50 [3]: Not Active |
| CCOc1ccc2cc(C3CC(c4ccc(OC(=O)N5CCOCC5)cc4)=NN3C(=O)CCCC(=O)O)c(Cl)nc2c1 (stereo not given) | – | > 25 µM | – |
| CC1(C)[C@@H]2CC[C@@]1(C)[C@H](OC(=O)CI)C2 | – | – | IC50 [4]: 10 µM |

Now from value to compound, other results behind:

| solubility [1] | IC50 ([3]; read-out: IC50) | Compound | other results |
| --- | --- | --- | --- |
| – | > 25 µM | CCOc1ccc2cc(C3CC(c4ccc(O)cc4)=NN3C(=O)CCCC(=O)O)c(Cl)nc2c1 (stereo not given) | – |
| – | 1.7 µM | CCOc1ccc2cc(C3CC(c4ccc(-c5cnoc5)cc4)=NN3C(=O)CCCC(=O)O)c(Cl)nc2c1 (stereo not given) | inhibition (Homo sapiens): Active |
| Soluble | 15.3 to 18 µM | CCOc1ccc2cc(C3CC(c4ccc(I)cc4)=NN3C(=O)CCCC(=O)O)c(Cl)nc2c1 (stereo not given) | Drug uptake [2]: Not Active |
| Soluble | 19.2 µM | CCOc1ccc2cc(C3CC(c4ccc(Br)cc4)=NN3C(=O)CCCC(=O)O)c(Cl)nc2c1 (stereo not given) | – |
| – | 6.7 µM | CCOc1ccc2cc(C3CC(c4ccc(-c5ccoc5)cc4)=NN3C(=O)CCCC(=O)O)c(Cl)nc2c1 (stereo not given) | – |
| – | > 25 µM | CCOc1ccc2cc(C3CC(c4ccc([N+](=O)[O-])cc4)=NN3C(=O)CCCC(=O)O)c(Cl)nc2c1 (stereo not given) | – |
| Soluble | 1.6 µM | CCOc1ccc2cc(C3CC(c4ccc(-c5ccc(Cl)nc5)cc4)=NN3C(=O)CCCC(=O)O)c(Cl)nc2c1 (stereo not given) | inhibition (Homo sapiens): Active; Drug uptake [2]: Active; inhibition (Salmon testes DNA): inactive |
| – | 1 µM | CCOc1ccc2cc(C3CC(c4ccc(-c5ccc(Br)nc5)cc4)=NN3C(=O)CCCC(=O)O)c(Cl)nc2c1 (stereo not given) | inhibition (Homo sapiens): Active; inhibition (Salmon testes DNA): inactive |
| Soluble | 4.3 µM | CCOc1ccc2cc(C3CC(c4ccc(-c5ccc(C(F)(F)F)nc5)cc4)=NN3C(=O)CCCC(=O)O)c(Cl)nc2c1 (stereo not given) | – |
| – | 8.9 µM | C=CC(=O)Oc1ccc(C2=NN(C(=O)CCCC(=O)O)C(c3cc4ccc(OCC)cc4nc3Cl)C2)cc1 (stereo not given) | – |
| – | 2.1 µM | CCOc1ccc2cc(C3CC(c4ccc(-c5ccco5)cc4)=NN3C(=O)CCCC(=O)O)c(Cl)nc2c1 (stereo not given) | inhibition (Homo sapiens): Active; inhibition (Salmon testes DNA): inactive |
| Soluble | 2.6 µM | CCOc1ccc2cc(C3CC(c4ccc(-c5ccc(F)nc5)cc4)=NN3C(=O)CCCC(=O)O)c(Cl)nc2c1 (stereo not given) | – |
| – | 38 µM | CCOc1ccc2cc(C3CC(c4ccc(Br)cc4)=NN3C(=O)CCC(=O)O)c(Cl)nc2c1 (stereo not given) | – |
| – | 2.3 µM | CCOc1ccc2cc(C3CC(c4ccc(N)cc4)=NN3C(=O)CCCC(=O)O)c(Cl)nc2c1 (stereo not given) | inhibition (Salmon testes DNA): inactive |

Reference: ChEMBL document CHEMBL4616692, “Structure-Guided Optimization of Replication Protein A (RPA)-DNA Interaction Inhibitors” (ACS Med Chem Lett, 2020)
